{
  "source": "ChEMBL document CHEMBL3763066",
  "about": "“Potent μ-Opioid Receptor Agonists from Cyclic Peptides Tyr-c[D-Lys-Xxx-Tyr-Gly]: Synthesis, Biological, and Structural Evaluation” (J Med Chem, 2016)",
  "key": {"Rattus norvegicus": {"organism": "Rattus norvegicus", "assay": "Selectivity ratio of Ki for rat cortical DOR to Ki for rat cortical MOR"}, "[1]": {"biological_target": "Delta-type opioid receptor (Rattus norvegicus, UniProt P33533)", "sequence (P33533 whole entry)": "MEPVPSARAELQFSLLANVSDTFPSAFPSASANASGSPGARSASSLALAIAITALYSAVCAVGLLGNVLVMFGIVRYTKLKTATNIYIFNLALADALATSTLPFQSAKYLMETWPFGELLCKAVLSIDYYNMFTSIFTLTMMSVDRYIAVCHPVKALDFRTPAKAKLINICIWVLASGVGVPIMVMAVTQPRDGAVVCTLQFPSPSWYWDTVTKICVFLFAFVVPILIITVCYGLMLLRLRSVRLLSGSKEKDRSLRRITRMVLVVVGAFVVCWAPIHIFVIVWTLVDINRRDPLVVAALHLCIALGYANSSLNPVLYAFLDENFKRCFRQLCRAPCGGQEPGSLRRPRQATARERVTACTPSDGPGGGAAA", "assay": "Displacement of [3H]DPDPE from rat cortical DOR after […] by liquid scintillation counting method"}, "Mu-type opioid receptor [2]": {"biological_target": "Mu-type opioid receptor (Rattus norvegicus, UniProt P33535)", "sequence (P33535 whole entry)": "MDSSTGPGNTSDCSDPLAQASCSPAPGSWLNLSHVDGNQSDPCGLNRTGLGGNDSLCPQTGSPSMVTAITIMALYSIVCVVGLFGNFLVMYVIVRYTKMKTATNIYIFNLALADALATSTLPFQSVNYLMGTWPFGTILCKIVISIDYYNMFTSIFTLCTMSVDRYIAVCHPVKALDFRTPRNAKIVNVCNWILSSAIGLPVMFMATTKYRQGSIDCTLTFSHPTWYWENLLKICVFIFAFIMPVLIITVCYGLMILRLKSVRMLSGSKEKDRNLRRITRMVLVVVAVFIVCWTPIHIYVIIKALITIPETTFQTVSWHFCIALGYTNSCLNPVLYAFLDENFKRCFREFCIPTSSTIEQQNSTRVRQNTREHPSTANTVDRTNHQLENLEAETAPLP", "assay": "Displacement of [3H]DAMGO from rat cortical MOR by liquid scintillation counting method"}, "[3]": {"assay": "Selectivity ratio of Ki for guinea pig KOR to Ki for rat cortical MOR", "how_it_was_run": "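KOR: guinea pig cortex and cerebellum membranes in 50 mM Tris pH 7.4, 10 mM MgCl2, 200 μM PMSF, with 2 nM [3H]U69,593, 2 h at 25 °C; U50,488 defined nonspecific binding. […] Both used GF/B filtration and scintillation counting. The ratio is Ki(KOR)/Ki(MOR).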"}, "Mu-type opioid receptor [4]": {"biological_target": "T1, Mu-type opioid receptor (Homo sapiens, UniProt P35372)", "T1 sequence (P35372 whole entry)": "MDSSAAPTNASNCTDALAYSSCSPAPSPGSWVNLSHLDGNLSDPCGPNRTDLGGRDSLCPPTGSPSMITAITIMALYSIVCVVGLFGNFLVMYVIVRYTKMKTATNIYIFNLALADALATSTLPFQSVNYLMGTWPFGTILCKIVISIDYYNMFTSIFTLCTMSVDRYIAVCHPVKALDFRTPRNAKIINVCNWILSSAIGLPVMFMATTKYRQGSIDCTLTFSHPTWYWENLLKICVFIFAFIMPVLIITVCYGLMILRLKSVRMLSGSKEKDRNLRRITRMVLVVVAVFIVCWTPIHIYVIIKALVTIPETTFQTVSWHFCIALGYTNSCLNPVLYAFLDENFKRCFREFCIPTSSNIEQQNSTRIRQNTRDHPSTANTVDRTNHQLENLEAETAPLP", "type": "cell-based, CHO"}, "[5]": {"biological_target": "Kappa-type opioid receptor (Cavia porcellus, UniProt P41144)", "sequence (P41144 whole entry)": "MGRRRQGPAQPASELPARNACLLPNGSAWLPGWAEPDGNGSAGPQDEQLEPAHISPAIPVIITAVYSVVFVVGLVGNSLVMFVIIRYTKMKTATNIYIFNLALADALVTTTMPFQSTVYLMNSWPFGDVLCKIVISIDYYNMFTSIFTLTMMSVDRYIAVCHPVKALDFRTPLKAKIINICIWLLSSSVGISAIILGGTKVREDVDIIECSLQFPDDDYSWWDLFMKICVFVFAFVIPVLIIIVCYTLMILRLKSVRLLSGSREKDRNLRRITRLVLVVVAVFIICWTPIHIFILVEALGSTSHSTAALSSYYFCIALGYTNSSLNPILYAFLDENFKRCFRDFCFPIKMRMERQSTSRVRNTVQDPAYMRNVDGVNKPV", "assay": "Displacement of [3H]U69,593 from guinea pig KOR after 2 hrs by liquid scintillation counting method"}, "Mu-type opioid receptor [6]": {"biological_target": "T1, Mu-type opioid receptor", "assay": "Potency index, ratio of morphine EC50 to compound EC50 for human MOR", "how_it_was_run": "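CHO cells expressing human MOR were seeded 1 day before the assay. Cells were loaded with membrane-potential blue dye in HBSS/20 mM HEPES pH 7.4 for 45 min at 37 °C, then compound was added. Fluorescence (ex 530, em 550–565 nm) was read every 3 s for 60 s, taking maximum minus minimum response. The index is morphine EC50 divided by compound EC50.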"}},
  "note": "Where a SMILES comes first, the peptide text is derived from it. Bridges are numbered along the chain shown (N, C = ends). [ ]: non-standard residue; d: D form. 2Abz = Nc1ccccc1C(=O)O; Dap = NC[C@H](N)C(=O)O",
  "data": [
    {"smiles": "N=C(N)NCCC[C@@H]1NC(=O)[C@H](NC(=O)[C@@H](N)Cc2ccc(O)cc2)CCCCNC(=O)CNC(=O)[C@H](Cc2ccc(O)cc2)NC1=O", "values": [
      {"measurement": "Ratio Ki", "setting": "Rattus norvegicus", "value": "> 805"},
      {"measurement": "Ki", "setting": "[1]", "value": "> 10000", "unit": "nM"},
      {"measurement": "Ki", "setting": "Mu-type opioid receptor [2]", "value": 17.4, "unit": "nM"},
      {"measurement": "Ratio Ki", "setting": "[3]", "value": 406},
      {"measurement": "IC50", "setting": "Mu-type opioid receptor [4]", "value": 131, "unit": "nM"},
      {"measurement": "Ki", "setting": "[5]", "value": 8530, "unit": "nM"}
    ]},
    {"smiles": "N[C@@H](Cc1ccc(O)cc1)C(=O)N[C@@H]1CCCCNC(=O)CNC(=O)[C@H](Cc2ccc(O)cc2)NC(=O)[C@H](Cc2cccnc2)NC1=O", "values": [
      {"measurement": "Ratio Ki", "setting": "Rattus norvegicus", "value": 658},
      {"measurement": "Ki", "setting": "[1]", "value": 1280, "unit": "nM"},
      {"measurement": "Ki", "setting": "Mu-type opioid receptor [2]", "value": 1.95, "unit": "nM"},
      {"measurement": "Ratio Ki", "setting": "[3]", "value": 1320},
      {"measurement": "IC50", "setting": "Mu-type opioid receptor [4]", "value": 11.1, "unit": "nM"},
      {"measurement": "Ki", "setting": "[5]", "value": 5330, "unit": "nM"}
    ]},
    {"smiles": "N[C@@H](Cc1ccc(O)cc1)C(=O)N[C@@H]1CCCCNC(=O)CNC(=O)[C@H](Cc2ccc(O)cc2)NC(=O)[C@H](Cc2c[nH]c3ccccc23)NC1=O", "values": [
      {"measurement": "Ratio Ki", "setting": "Rattus norvegicus", "value": 50},
      {"measurement": "Ki", "setting": "[1]", "value": 99, "unit": "nM"},
      {"measurement": "Ki", "setting": "Mu-type opioid receptor [2]", "value": 1.99, "unit": "nM"},
      {"measurement": "Ratio Ki", "setting": "[3]", "value": 2940},
      {"measurement": "IC50", "setting": "Mu-type opioid receptor [4]", "value": 24, "unit": "nM"},
      {"measurement": "Ki", "setting": "[5]", "value": 8160, "unit": "nM"}
    ]},
    {"smiles": "Nc1ccccc1C(=O)NC[C@@H]1NC(=O)[C@H](NC(=O)[C@@H](N)Cc2ccc(O)cc2)CCCCNC(=O)CNC(=O)[C@H](Cc2ccc(O)cc2)NC1=O", "note": "(H-Y[dK][Dap](2Abz)YG; lactam 2-C)", "values": [
      {"measurement": "Ratio Ki", "setting": "Rattus norvegicus", "value": 62},
      {"measurement": "Ratio Ki", "setting": "[3]", "value": 231},
      {"measurement": "Ki", "setting": "[5]", "value": 3230, "unit": "nM"}
    ]},
    {"smiles": "NC(=O)NCCC[C@@H]1NC(=O)[C@H](NC(=O)[C@@H](N)Cc2ccc(O)cc2)CCCCNC(=O)CNC(=O)[C@H](Cc2ccc(O)cc2)NC1=O", "values": [
      {"measurement": "Ratio Ki", "setting": "Rattus norvegicus", "value": 367},
      {"measurement": "Ki", "setting": "[1]", "value": 3320, "unit": "nM"},
      {"measurement": "Ki", "setting": "Mu-type opioid receptor [2]", "value": 9.04, "unit": "nM"},
      {"measurement": "Ratio Ki", "setting": "[3]", "value": 760},
      {"measurement": "IC50", "setting": "Mu-type opioid receptor [4]", "value": 66.9, "unit": "nM"},
      {"measurement": "Ki", "setting": "[5]", "value": 8430, "unit": "nM"}
    ]},
    {"smiles": "N[C@@H](Cc1ccc(O)cc1)C(=O)N[C@@H]1CCCCNC(=O)CNC(=O)[C@H](Cc2ccc(O)cc2)NC(=O)[C@H](Cc2ccc(O)cc2)NC1=O", "values": [
      {"measurement": "Ratio Ki", "setting": "Rattus norvegicus", "value": 1.5},
      {"measurement": "Ki", "setting": "[1]", "value": 171, "unit": "nM"},
      {"measurement": "Ki", "setting": "Mu-type opioid receptor [2]", "value": 114, "unit": "nM"},
      {"measurement": "Ratio Ki", "setting": "[3]", "value": "> 324"},
      {"measurement": "IC50", "setting": "Mu-type opioid receptor [4]", "value": 70.4, "unit": "nM"},
      {"measurement": "Ki", "setting": "[5]", "value": "> 10000", "unit": "nM"}
    ]},
    {"smiles": "N[C@@H](Cc1ccc(O)cc1)C(=O)N[C@@H]1CCCCNC(=O)CNC(=O)[C@H](Cc2ccc(O)cc2)NC(=O)[C@H](Cc2ccccc2)NC1=O", "values": [
      {"measurement": "Ratio Ki", "setting": "Rattus norvegicus", "value": 39},
      {"measurement": "Ki", "setting": "[1]", "value": 39, "unit": "nM"},
      {"measurement": "Ki", "setting": "Mu-type opioid receptor [2]", "value": 0.99, "unit": "nM"},
      {"measurement": "Ratio EC50", "setting": "Mu-type opioid receptor [6]", "value": 3},
      {"measurement": "Ratio Ki", "setting": "[3]", "value": 4520},
      {"measurement": "IC50", "setting": "Mu-type opioid receptor [4]", "value": 2.3, "unit": "nM"},
      {"measurement": "Ki", "setting": "[5]", "value": 4450, "unit": "nM"}
    ]},
    {"smiles": "N[C@@H](Cc1ccc(O)cc1)C(=O)N[C@@H]1CCCCNC(=O)CNC(=O)[C@H](Cc2ccc(O)cc2)NC(=O)[C@H](Cc2ccncc2)NC1=O", "values": [
      {"measurement": "Ratio Ki", "setting": "Rattus norvegicus", "value": 247},
      {"measurement": "Ki", "setting": "[1]", "value": 2270, "unit": "nM"},
      {"measurement": "Ki", "setting": "Mu-type opioid receptor [2]", "value": 9.21, "unit": "nM"},
      {"measurement": "Ratio Ki", "setting": "[3]", "value": 1100},
      {"measurement": "IC50", "setting": "Mu-type opioid receptor [4]", "value": 32, "unit": "nM"},
      {"measurement": "Ki", "setting": "[5]", "value": "> 10000", "unit": "nM"}
    ]}
  ]
}
